Data published in ChEMBL document CHEMBL3826882, “Discovery of 1-((2R,4aR,6R,7R,7aR)-2-Isopropoxy-2-oxidodihydro-4H,6H-spiro[furo[3,2-d][1,3,2]dioxaphosphinine-7,2'-oxetan]-6-yl)pyrimidine-2,4(1H,3H)-dione (JNJ-54257099), a 3'-5'-Cyclic Phosphate Ester Prodrug of 2'-Deoxy-2'-Spirooxetane Uridine Triphosphate Useful for HCV Inhibition” (J Med Chem, 2016).
One block for each compound: values may come before it.

What was measured:
[1] = Drug metabolism in dog primary hepatocyte supernatant assessed as 1-[(4aR,6R,7R,7aR)-2-hydroxy-2-oxidodihydro-4H-spiro[furo[3,2-d][1,3,2]dioxaphosphinine-7,2'-oxetan]-6-yl]pyrimidine-2,4(1H,3H)-dione formation at 2 to 62.5 uM after 4 to 24 hrs using radiolabelled compound by HPLC analysis; type: ADME, cell-based, Canis lupus familiaris; conditions: hepatocytes
How it was run: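 Study A: primary cultured hepatocytes (mouse, rat, dog, human) incubated with 2 or 62.5 µM 5'-[3H]-labelled prodrug for 4 and 24 h. Cell lysates were analysed for triphosphate. Supernatants were protein-precipitated and profiled by HPLC with radioactivity detection. Cyclic monophosphate was also assessed by LC/MS/MS.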

Hepatocyte [2] = assay: Prodrug conversion in human primary hepatocytes assessed as 2'-deoxy-2'-spirooxetane uridine triphosphate level per million cells at 2 uM after 24 hrs using radiolabelled compound by LC-MS/MS analysis; type: ADME, cell-based
How it was run: (§1)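 Study A: fresh primary hepatocyte cultures from mouse, rat, dog and human incubated with tritiated prodrug at 2 or 62.5 µM for 4 or 24 h. Triphosphate in cell lysates reported as pmol/million hepatocytes. Duplicate or single measurements.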

Hepatocyte [3] = assay: Prodrug conversion in rat primary hepatocytes assessed as 2'-deoxy-2'-spirooxetane uridine triphosphate level per million cells at 2 uM after 4 hrs using radiolabelled compound by LC-MS/MS analysis; type: ADME, cell-based; how it was run: as §1
[4] = Prodrug conversion in dog primary hepatocytes assessed as 2'-deoxy-2'-spirooxetane uridine triphosphate level per million cells at 62.5 uM after 24 hrs using radiolabelled compound by LC-MS/MS analysis; type: ADME, cell-based, Canis lupus familiaris, Hepatocyte; how it was run: as §1
Hepatocyte [5] = assay: Drug metabolism in human primary hepatocyte supernatant assessed as 1-[(4aR,6R,7R,7aR)-2-hydroxy-2-oxidodihydro-4H-spiro[furo[3,2-d][1,3,2]dioxaphosphinine-7,2'-oxetan]-6-yl]pyrimidine-2,4(1H,3H)-dione formation at 2 to 62.5 uM after 4 to 24 hrs using radiolabelled compound by HPLC analysis; type: ADME, cell-based; conditions: hepatocytes
How it was run: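 Fresh primary hepatocyte cultures incubated with tritiated prodrug (5'-[3H]) at 2 and 62.5 µM for 4 and 24 h. Supernatants taken after protein precipitation and profiled by HPLC with radioactivity detection. Cell lysates profiled for metabolites by radio-LC. Cyclic monophosphate also measured by LC/MS/MS.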

Hepatocyte [6] = assay: Prodrug conversion in mouse primary hepatocytes assessed as 2'-deoxy-2'-spirooxetane uridine triphosphate level per million cells at 2 uM after 4 hrs using radiolabelled compound by LC-MS/MS analysis; type: ADME, cell-based; how it was run: as §1
Hepatocyte [7] = assay: Prodrug conversion in human hepatocytes assessed as 2'-deoxy-2'-spirooxetane uridine triphosphate formation in presence of PDE5 inhibitor sildenafil by LC-MS/MS analysis; type: ADME, cell-based
Liver [8] = assay: Half life in mouse liver assessed as 2'-deoxy-2'-spirooxetane uridine triphosphate at 50 mg/kg, po; type: ADME, organism-based; conditions: in vivo
How it was run: (§2)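 Single oral dose of 50 mg/kg in 20% HP-β-cyclodextrin. Prodrug and triphosphate measured in plasma and liver over time (tlast 6–30 h). Half-life, Cmax, tmax and AUC0-last derived; liver/plasma ratio taken from AUC0-last. Prodrug data pooled from two independent studies.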

Hepatitis C virus [9] = assay: Antiviral activity against HCV genotype 1a infected in homozygous cDNA-uPA chimeric SCID mouse bearing humanized hepatocytes assessed as change in HCV RNA level in serum at 100 mg/kg, po qd administered through gavage for 7 days by RT-PCR method; type: functional, Hepacivirus hominis, subtype 1a, Hepatocyte
How it was run: (§3)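 Male chimeric SCID cDNA-uPA+/+ mice with human hepatocyte liver (≥70% replacement by blood human albumin) and serum HCV RNA >1.0×10^6 copies/mL the week before dosing. Oral gavage for 7 days in 20% HP-β-CD, 50-200 mg/kg QD or BID. Serum sampled pre-dose on days 1, 2, 3, 5 and 7. Real-time PCR; mean change in log10 copies/mL, day 7 vs day 1 pre-dose.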

[10] = Ratio of AUC (0 to last) in dog liver to AUC (0 to last) in dog plasma; type: ADME, Canis lupus familiaris; how it was run: as §2
[11] = AUC (0 to infinity) in rat plasma at 50 mg/kg, po; type: ADME, organism-based; set-up: dose 50 mg/kg, time infinity, route oral
How it was run: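 Oral dose 50 mg/kg, formulated in 20% HP-β-cyclodextrin. Prodrug and triphosphate were measured in plasma and liver (ng/mL or ng/g). Parameters derived were Cmax, tmax, AUC0-last, AUC0-inf and t1/2. Some prodrug data come from two independent studies.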

[12] = Half life in rat liver at 50 mg/kg, po; type: ADME, organism-based; how it was run: as §2
Liver [13] = assay: Tlast in mouse liver at 50 mg/kg, po; type: ADME, organism-based; conditions: in vivo
How it was run: (§4)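 Single oral dose of 50 mg/kg formulated in 20% HP-β-cyclodextrin. Prodrug and its triphosphate were measured in plasma and liver (ng/mL or ng/g) over time, and Cmax, tmax, AUC, tlast and t1/2 were derived. For some analytes, data from two independent studies are reported.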

Liver [14] = assay: Half life in rat liver assessed as 2'-deoxy-2'-spirooxetane uridine triphosphate at 50 mg/kg, po; type: ADME, organism-based; conditions: in vivo; how it was run: as §2
Mus musculus = assay: Half life in homozygous cDNA-uPA chimeric SCID mouse bearing humanized hepatocytes infected with HCV assessed as 2'-deoxy-2'-spirooxetane uridine triphosphate at 50 to 200 mg/kg, po bid administered through gavage for 7 days; type: ADME, organism-based, Hepatocyte; conditions: 168 h
Liver [15] = assay: Tlast in rat liver assessed as 2'-deoxy-2'-spirooxetane uridine triphosphate at 50 mg/kg, po; type: ADME, organism-based; conditions: in vivo; how it was run: as §4
Plasma = assay: Tlast in rat plasma at 50 mg/kg, po; type: ADME, organism-based; conditions: in vivo; how it was run: as §4
Hepatocyte [16] = assay: Drug metabolism in human hepatocytes assessed as ((4R,5R,7R,8R)-5-(2,4-dioxo-3,4-dihydropyrimidin-1(2H)-yl)-8-hydroxy-1,6-dioxaspiro[3.4]octan-7-yl)methyl dihydrogen phosphate formation in presence of pan-PDE inhibitor ibudilast by LC-MS/MS analysis; type: ADME, cell-based
Hepatitis C virus [17] = assay: Antiviral activity against HCV genotype 3a infected in homozygous cDNA-uPA chimeric SCID mouse bearing humanized hepatocytes assessed as reduction in HCV RNA level in serum administered through oral gavage twice daily daily for 7 days by RT-PCR method; type: functional, organism-based; conditions: Hepacivirus hominis, Hepatocyte; how it was run: as §3
[18] = Ratio of AUC (0 to last) in rat liver to AUC (0 to last) in rat plasma; type: ADME; how it was run: as §2
[19] = Tmax in rat plasma at 50 mg/kg, po; type: ADME, organism-based; how it was run: as §4
[20] = Prodrug conversion in dog cryopreserved hepatocytes assessed as 2'-deoxy-2'-spirooxetane uridine triphosphate level per million cells at 10 uM after 24 hrs by LC-MS/MS analysis; type: ADME, cell-based, Canis lupus familiaris, Hepatocyte
How it was run: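 Plated cryopreserved hepatocytes (study B) incubated with 10 µM unlabeled prodrug for 2, 8 or 24 h. Triphosphate measured in cell lysates and expressed as pmol/million hepatocytes. Quantification limit 2 ng/10^6 cells.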

[21] = Cmax in rat liver at 50 mg/kg, po; type: ADME, organism-based; set-up: dose 50 mg/kg, route oral
Hepatocyte [22] = assay: Drug level in human hepatocytes in presence of pan-CYP inhibitor 1-ABT by LC-MS/MS analysis; type: ADME, cell-based
Hepatocyte [23] = assay: Drug metabolism in human hepatocytes assessed as ((4R,5R,7R,8R)-5-(2,4-dioxo-3,4-dihydropyrimidin-1(2H)-yl)-8-hydroxy-1,6-dioxaspiro[3.4]octan-7-yl)methyl dihydrogen phosphate formation in presence of PDE5 inhibitor sildenafil by LC-MS/MS analysis; type: ADME, cell-based
[24] = Cmax in mouse plasma at 50 mg/kg, po; type: ADME, organism-based; set-up: dose 50 mg/kg, route oral
Hepatocyte [25] = assay: Prodrug conversion in human primary hepatocytes assessed as 2'-deoxy-2'-spirooxetane uridine triphosphate formation measured at 8 hrs by LC-MS/MS analysis; type: ADME, cell-based
How it was run: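 Hepatocyte primary cultures followed over time for triphosphate formation in cell lysates: rat and mouse up to 24 h, human up to 96 h.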

Drug metabolism [1]: metabolite_detected | Drug metabolism (Hepatocyte [2]): 0.025 pmol | Drug metabolism (Hepatocyte [3]): 0.085 pmol | Drug metabolism [4]: 0.11 pmol | Drug metabolism (Hepatocyte [5]): metabolite_detected | Drug metabolism (Hepatocyte [6]): 0.063 pmol
SMILES: [3H]C1O[P@](=O)(OC(C)C)O[C@@H]2[C@@H]1O[C@@H](n1ccc(=O)[nH]c1=O)[C@@]21CCO1 (some centres not stated)

SMILES: CC(C)O[P@@]1(=O)OC[C@H]2O[C@@H](n3ccc(=O)[nH]c3=O)[C@@]3(CCO3)[C@@H]2O1
Drug metabolism (Hepatocyte [7]): metabolite_notdetected | t1/2 (Liver [8]): 3.9 h | Activity (Hepatitis C virus [9]): -0.83 | Kp [10]: 1.4 | AUC(0-inf) [11]: 7440 ng·h/mL | half-life [12]: 5.3 h | Tlast (Liver [13]): 6 h | t1/2 (Liver [14]): 5.8 h | t1/2 (Mus musculus): 3.9 h | Tlast (Liver [15]): 30 h | Tlast (Plasma): 30 h | Drug metabolism (Hepatocyte [16]): metabolite_detected | Activity (Hepatitis C virus [17]): Dose-dependent effect | Kp [18]: 0.34 | Tmax [19]: 0.5 h | Drug metabolism [20]: < 2 ng | Cmax [21]: 944 ng/g | Drug uptake (Hepatocyte [22]): Active | Drug metabolism (Hepatocyte [23]): metabolite_notdetected | Cmax [24]: 851 ng/mL | Drug metabolism (Hepatocyte [25]): metabolite_detected
